Results reported in ChEMBL document CHEMBL3817736, “Discovery of Bifunctional Oncogenic Target Inhibitors against Allosteric Mitogen-Activated Protein Kinase (MEK1) and Phosphatidylinositol 3-Kinase (PI3K)” (J Med Chem, 2016).
The source made the active and inactive calls. The rule behind the calls is not given here.

What was measured:
[1] = biological target: Dual specificity mitogen-activated protein kinase kinase 1 (Mus musculus, UniProt P31938); assay: Inhibition of MEK1 in mouse C26 cells assessed as inhibition of ERK1/2 phosphorylation incubated for 1 hr by Western blotting; type: cell-based
Sequence of Dual specificity mitogen-activated protein kinase kinase 1 (Mus musculus, UniProt P31938) (P31938 whole entry): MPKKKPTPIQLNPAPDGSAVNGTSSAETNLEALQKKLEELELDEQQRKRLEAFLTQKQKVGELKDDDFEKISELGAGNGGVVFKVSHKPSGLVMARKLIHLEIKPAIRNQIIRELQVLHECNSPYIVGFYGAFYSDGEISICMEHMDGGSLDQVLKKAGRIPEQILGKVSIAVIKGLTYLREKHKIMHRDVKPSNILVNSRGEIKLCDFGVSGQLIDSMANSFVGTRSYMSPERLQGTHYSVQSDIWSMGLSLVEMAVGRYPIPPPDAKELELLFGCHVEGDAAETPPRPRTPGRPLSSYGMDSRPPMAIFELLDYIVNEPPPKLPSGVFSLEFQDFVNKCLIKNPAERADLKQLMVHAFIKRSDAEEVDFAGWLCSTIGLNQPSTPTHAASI

[2] = Inhibition of PI3K (unknown origin) assessed as reduction in lipid kinase activity by fluorescence-based Adapta TR-FRET assay; parameters: species or system Homo sapiens
A549 [3] = assay: Inhibition of PI3K in human A549 cells assessed as inhibition of AKT phosphorylation at 1 to 25 uM incubated for 1 hr by Western blotting; type: cell-based
Outline: (§1)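 Cells seeded 24 h before treatment, then exposed to compounds for 1 h; DMSO vehicle control. Lysis in NP-40 buffer (1% NP40, 150 mM NaCl, 25 mM Tris pH 8.0) with protease and phosphatase inhibitors. Protein measured by Lowry. Equal protein run on 4-12% Bis-Tris gels and blotted. Probes: pERK1/2 (Thr202/Tyr204), pAKT (S473), total ERK/AKT, β-actin; ECL detection.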

[4] = biological target: T1, Dual specificity mitogen-activated protein kinase kinase 1 (Homo sapiens, UniProt Q02750); assay: Inhibition of purified MEK1 (unknown origin) assessed as reduction in phosphorylation of inactive Erk2 incubated for 30 mins by Kinase-Glo luminescent kinase assay
T1 sequence (Q02750 whole entry): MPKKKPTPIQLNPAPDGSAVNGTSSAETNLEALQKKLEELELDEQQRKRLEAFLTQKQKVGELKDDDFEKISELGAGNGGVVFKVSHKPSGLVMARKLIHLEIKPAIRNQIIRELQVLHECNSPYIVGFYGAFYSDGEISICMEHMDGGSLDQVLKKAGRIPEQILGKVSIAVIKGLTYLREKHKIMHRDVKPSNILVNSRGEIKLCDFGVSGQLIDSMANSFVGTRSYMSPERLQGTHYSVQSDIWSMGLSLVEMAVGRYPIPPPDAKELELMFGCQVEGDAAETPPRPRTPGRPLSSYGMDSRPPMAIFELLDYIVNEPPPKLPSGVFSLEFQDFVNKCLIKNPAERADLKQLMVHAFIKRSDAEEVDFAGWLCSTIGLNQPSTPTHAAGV

D54 [5] = assay: Inhibition of PI3K in human D54 cells assessed as inhibition of AKT phosphorylation at 1 to 25 uM incubated for 1 hr by Western blotting; type: cell-based; outline: as §1
Mus musculus [6] = assay: In-vivo inhibition of MEK1 in human D54 cells xenografted nude Foxn1nu mouse assessed as reduction in tumor ERK1/2 phosphorylation at 375 mg/kg, po dosed 2 hrs before mouse sacrifice by Western blot method; type: functional
Outline: (§2)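 Five-week-old athymic nude Foxn1nu mice given s.c. flank injections of 1×10^6 cells in 50% RPMI/50% Matrigel (n=2 per tumor type). At about 150 mm³ tumor volume, mice were fasted 4 h, then dosed by oral gavage with 375 mg/kg in DMSO:HPBCD (3:2) or vehicle. Sacrifice at 2 h. Excised tumors analysed by western blot for pERK1/2 and pAKT.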

Mus musculus [7] = assay: In-vivo inhibition of PI3K in human D54 cells xenografted nude Foxn1nu mouse assessed as reduction in tumor AKT phosphorylation at 375 mg/kg, po dosed 2 hrs before mouse sacrifice by Western blot method; type: functional; outline: as §2
[8] = biological target: T1, Dual specificity mitogen-activated protein kinase kinase 1; assay: Inhibition of MEK1 in human D54 cells assessed as inhibition of ERK1/2 phosphorylation at 1 to 25 uM incubated for 1 hr by Western blotting; type: cell-based; outline: as §1
D54 [9] = assay: Cytotoxic activity against human D54 cells assessed as reduction in cell viability incubated for 48 hrs by alamar blue assay; type: functional, cell-based
Outline: (§3)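 Cells grown in RPMI with 10% heat-inactivated FBS and 1% penicillin/streptomycin/glutamine at 37 °C, 5% CO2. Compounds made as 10 mM DMSO stocks, serially diluted in RPMI. Controls received media with 1% DMSO. Viability read by AlamarBlue fluorescence 48 h after dosing. Combination treatments used co-administered single agents.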

[10] = biological target: T1, Dual specificity mitogen-activated protein kinase kinase 1; assay: Inhibition of MEK1 in human A549 cells assessed as inhibition of ERK1/2 phosphorylation at 1 to 25 uM incubated for 1 hr by Western blotting; type: cell-based; outline: as §1
A549 [11] = assay: Cytotoxic activity against human A549 cells assessed as reduction in cell viability incubated for 48 hrs by alamar blue assay; type: functional, cell-based; outline: as §3
D54 [12] = assay: Cytotoxic activity against human D54 cells assessed as reduction in cell viability incubated for 48 hrs in presence of ZSTK474 by alamar blue assay; type: functional, cell-based; outline: as §3
D54 [13] = assay: Cytotoxic activity against human D54 cells assessed as reduction in cell viability incubated for 48 hrs in presence of PD0325901 by alamar blue assay; type: functional, cell-based; outline: as §3
Mus musculus [14] = assay: In-vivo inhibition of PI3K in human D54 cells xenografted nude Foxn1nu mouse assessed as reduction in tumor AKT phosphorylation dosed through oral gavage 2 hrs before mouse sacrifice by Western blot method; type: functional, organism-based; outline: as §2
Mus musculus [15] = assay: In-vivo inhibition of MEK1 in human A549 cells xenografted nude Foxn1nu mouse assessed as reduction in tumor ERK1/2 phosphorylation dosed through oral gavage 2 hrs before mouse sacrifice by Western blot method; type: functional, organism-based; outline: as §2
Mus musculus [16] = assay: In-vivo inhibition of MEK1 in human D54 cells xenografted nude Foxn1nu mouse assessed as reduction in tumor ERK1/2 phosphorylation dosed through oral gavage 2 hrs before mouse sacrifice by Western blot method; type: functional, organism-based; outline: as §2
Mus musculus [17] = assay: In-vivo inhibition of PI3K in human A549 cells xenografted nude Foxn1nu mouse assessed as reduction in tumor AKT phosphorylation dosed through oral gavage 2 hrs before mouse sacrifice by Western blot method; type: functional, organism-based; outline: as §2

Question: For CNCCONC(=O)c1ccc(F)c(F)c1Nc1ccc(I)cc1F, which IC50 [1] is on record?
Answer: The IC50 was 20 nM.

Question: Which IC50 [2] does the source give for O=C(NOCCOCCOCCOCCN1CCN(c2nc(N3CCOCC3)nc(-n3c(C(F)F)nc4ccccc43)n2)CC1)c1ccc(F)c(F)c1Nc1ccc(I)cc1F here?
Answer: The IC50 was 191 nM.

Question: And the inhibition (A549 [3])?
Answer: Its inhibition is “Active”.

Question: And the IC50 [4]?
Answer: Its IC50 is 0.015 nM.

Question: And the inhibition (D54 [5])?
Answer: Its inhibition is “Active”.

Question: What about the inhibition in vivo at 375 mg/kg (Mus musculus [6]) of the same compound?
Answer: Its inhibition in vivo at 375 mg/kg is 95%.

Question: What about the inhibition in vivo at 375 mg/kg (Mus musculus [7]) of the same compound?
Answer: The inhibition in vivo at 375 mg/kg was 67%.

Question: What about the inhibition [8] of the same compound?
Answer: Its inhibition is “Active”.

Question: What about the inhibition (D54 [9]) of the same compound?
Answer: Its inhibition is “Dose-dependent effect”.

Question: And the inhibition [10]?
Answer: The inhibition was “Active”.

Question: And the inhibition (A549 [11])?
Answer: The inhibition was “Dose-dependent effect”.

Question: Which Activity (D54 [12]) does the source give for O=C(NOC[C@H](O)CO)c1ccc(F)c(F)c1Nc1ccc(I)cc1F here?
Answer: The Activity was “Active”.

Question: What about the inhibition (D54 [9]) of the same compound?
Answer: Its inhibition is “Dose-dependent effect”.

Question: And the inhibition (A549 [11])?
Answer: The inhibition was “Dose-dependent effect”.

Question: For O=C(NOCCNCCCCS(=O)(=O)N1CCN(c2nc(N3CCOCC3)nc(-n3c(C(F)F)nc4ccccc43)n2)CC1)c1ccc(F)c(F)c1Nc1ccc(I)cc1F, which IC50 [2] is on record?
Answer: The IC50 was 285 nM.

Question: And the inhibition [8]?
Answer: Its inhibition is “Active”.

Question: And the inhibition (D54 [9])?
Answer: The inhibition was “Dose-dependent effect”.

Question: And the inhibition [10]?
Answer: The inhibition was “Active”.

Question: And the inhibition (A549 [11])?
Answer: The inhibition was “Dose-dependent effect”.

Question: For FC(F)c1nc2ccccc2n1-c1nc(N2CCOCC2)nc(N2CCOCC2)n1, which inhibition (D54 [9]) is on record?
Answer: Its inhibition is “Dose-dependent effect”.

Question: What about the Activity (D54 [13]) of the same compound?
Answer: Its Activity is “Active”.

Question: And the inhibition (A549 [11])?
Answer: Its inhibition is “Dose-dependent effect”.

Question: What does the source list for O=C(NOCCNCCCCCC(=O)N1CCN(c2nc(N3CCOCC3)nc(-n3c(C(F)F)nc4ccccc43)n2)CC1)c1ccc(F)c(F)c1Nc1ccc(I)cc1F?
Answer: inhibition (A549 [3]): Active; inhibition (D54 [5]): Active; inhibition (Mus musculus [14]): Active; inhibition (Mus musculus [15]): Active; inhibition (Mus musculus [16]): Active; inhibition (Mus musculus [17]): Active; inhibition [8]: Active; inhibition (D54 [9]): Dose-dependent effect; inhibition [10]: Active; inhibition (A549 [11]): Dose-dependent effect

Question: Which results are given for O=C(CNCCONC(=O)c1ccc(F)c(F)c1Nc1ccc(I)cc1F)NCCCCCC(=O)N1CCN(c2nc(N3CCOCC3)nc(-n3c(C(F)F)nc4ccccc43)n2)CC1?
Answer: inhibition (A549 [3]): Active; inhibition (D54 [5]): Active; inhibition [8]: Active; inhibition (D54 [9]): Dose-dependent effect; inhibition [10]: Active; inhibition (A549 [11]): Dose-dependent effect
